What was measured:
[1] = target: T1, Melanin-concentrating hormone receptor 1 (Rattus norvegicus, UniProt P97639); assay: Antagonist activity at rat MCHR1 expressed in HEK293 cells assessed as effect on calcium mobilization; format: functional, cell-based
Summary of the method: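 HEK293 cells stably expressing rat MCH1 were seeded for 16 h, loaded with 1.5 µM Fluo4 in HBSS for 60 min, washed, and preincubated 20 min with a range of test concentrations. They were then challenged with 30 nM MCH peptide. Calcium-driven fluorescence was read on a FLIPR, and IC50 came from nonlinear curve fitting.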

[2] = target: T1, Melanin-concentrating hormone receptor 1; assay: Displacement of [3H]SNAP 7941 from rat MCHR1 expressed in HEK293 cells; format: cell-based
Summary of the method: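 Membranes from PEAK-RAPID HEK293 cells transiently transfected with rat MCH1 were incubated with varying concentrations of [3H]SNAP-7941. Buffer was 50 mM Tris, 10 mM MgCl2, 0.16 mM PMSF, 1 mM 1,10-phenanthroline, 0.2% BSA, pH 7.4; incubation 25 °C, 90 min. Ki is the mean ± SEM of n = 3.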

[3] = tested on: Rattus norvegicus; assay: Anxiolytic activity in rat assessed as increase in social interaction time at 0.3 mg/kg, po relative to control
[4] = Plasma clearance in Sprague-Dawley rat at 2 mg/kg, po and 1 mg/kg, iv; format: ADME, organism-based
Summary of the method: (§1)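 Male Sprague-Dawley rats (200-250 g), n = 2, received 1 mg/kg iv, then 2 mg/kg orally in the same rat 24 h later. Plasma was taken from sampled blood by centrifugation and analysed by turbulent-flow LC/MS/MS. For blood/plasma distribution, blood was spiked at 109 ng/mL. Parameters came from plasma concentration-time profiles.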

[5] = Cmax in Sprague-Dawley rat at 2 mg/kg, po and 1 mg/kg, iv; format: ADME, organism-based; conditions: in vivo; summary of the method: as §1
[6] = Volume of distribution in Sprague-Dawley rat at 2 mg/kg, po and 1 mg/kg, iv; format: ADME, organism-based; conditions: in vivo, read-out: Vss; summary of the method: as §1
[7] = Blood clearance in Sprague-Dawley rat at 2 mg/kg, po and 1 mg/kg, iv; format: ADME, organism-based; conditions: whole blood; summary of the method: as §1
[8] = Bioavailability in Sprague-Dawley rat at 2 mg/kg, po and 1 mg/kg, iv; format: ADME, organism-based; conditions: in vivo; summary of the method: as §1
[9] = organism: Rattus norvegicus; assay: Anxiolytic activity in rat assessed as increase in social interaction time relative to control; format: functional
Summary of the method: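 Rats were acclimated 5 days, housed singly 5 days and handled 5 min daily. Weight-matched (±5%) unfamiliar pairs got identical treatment 1 h before testing, five pairs per group. Chlordiazepoxide 5 mg/kg was the reference. Pairs were placed 15 min in a floor-gridded arena, sessions were videotaped, and social interaction time was scored.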

[10] = Tmax in Sprague-Dawley rat at 2 mg/kg, po and 1 mg/kg, iv; format: ADME, organism-based; conditions: in vivo; summary of the method: as §1
[11] = Half life in Sprague-Dawley rat at 2 mg/kg, po and 1 mg/kg, iv; format: ADME, organism-based; conditions: in vivo; summary of the method: as §1
[12] = Plasma clearance in Sprague-Dawley rat at 1 mg/kg, po and 1 mg/kg, iv; format: ADME, organism-based
Summary of the method: (§2)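 Sprague-Dawley rats were dosed 1 mg/kg orally (n = 2) and 1 mg/kg iv (n = 2). Plasma concentration-time profiles were measured by LC/MS/MS and used for pharmacokinetic analysis.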

[13] = Cmax in Sprague-Dawley rat at 1 mg/kg, po and 1 mg/kg, iv; format: ADME, organism-based; conditions: in vivo; summary of the method: as §2
[14] = Half life in Sprague-Dawley rat at 1 mg/kg, po and 1 mg/kg, iv; format: ADME, organism-based; conditions: in vivo; summary of the method: as §2
[15] = Tmax in Sprague-Dawley rat at 1 mg/kg, po and 1 mg/kg, iv; format: ADME, organism-based; conditions: in vivo; summary of the method: as §2
[16] = Volume of distribution in Sprague-Dawley rat at 1 mg/kg, po and 1 mg/kg, iv; format: ADME, organism-based; conditions: in vivo, read-out: Vss; summary of the method: as §2
[17] = Bioavailability in Sprague-Dawley rat at 1 mg/kg, po and 1 mg/kg, iv; format: ADME, organism-based; conditions: in vivo; summary of the method: as §2
[18] = Drug level in Sprague-Dawley rat plasma at 10 mg/kg, po after 4 hrs; format: ADME, organism-based; design: dose 10 mg/kg, route oral
Summary of the method: (§3)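 Femoral-artery-cannulated male Sprague-Dawley rats (300-350 g), n = 3, were given 10 mg/kg orally in vehicle. Blood was drawn predose and at 1, 2 and 4 h; brains were collected at 4 h and stored at -80 °C. Plasma or brain homogenate was pooled from three rats per time point, protein-precipitated and analysed by LC/MS/MS. Quantitation limits were 2 ng/mL plasma and 2 ng/g brain.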

[19] = Drug level in Sprague-Dawley rat plasma at 10 mg/kg, po after 2 hrs; format: ADME, organism-based; design: dose 10 mg/kg, route oral; summary of the method: as §3
[20] = Drug level in Sprague-Dawley rat brain at 10 mg/kg, po after 4 hrs; format: ADME, organism-based; design: dose 10 mg/kg, route oral; conditions: read-out: Drug uptake; summary of the method: as §3
[21] = Drug level in Sprague-Dawley rat plasma at 10 mg/kg, po after 1 hr; format: ADME, organism-based; design: dose 10 mg/kg, route oral; summary of the method: as §3

T1 sequence (P97639 whole entry): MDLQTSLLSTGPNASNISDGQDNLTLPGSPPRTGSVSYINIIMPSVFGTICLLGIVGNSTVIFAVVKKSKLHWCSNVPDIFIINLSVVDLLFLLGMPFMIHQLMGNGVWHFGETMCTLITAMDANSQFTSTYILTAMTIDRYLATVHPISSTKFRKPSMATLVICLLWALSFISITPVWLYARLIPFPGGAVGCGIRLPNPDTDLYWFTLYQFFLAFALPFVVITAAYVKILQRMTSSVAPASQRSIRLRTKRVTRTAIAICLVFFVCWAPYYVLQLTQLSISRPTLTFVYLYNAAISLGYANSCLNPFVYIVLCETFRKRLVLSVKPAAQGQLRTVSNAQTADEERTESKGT

SMILES | IC50 [1] [nM] | Ki [2] [nM] | other results
Cc1ccc(NC(=O)C(C)C)cc1C1CCN(CCCNC(=O)C2(c3ccc(F)cc3)CCCC2)CC1 | 44 | 3.8 | –
CNC1=Nc2ccc(Cl)cc2C(c2ccccc2)=[N+]([O-])C1 [CHLORDIAZEPOXIDE] | – | – | Time [3]: 85.1 s
CC(C)C(=O)Nc1cccc(C2CCN(CCCNC(=O)C(c3ccc(F)cc3)c3ccc(F)cc3)CC2)c1 | 13 | 1.4 | –
Cc1ccc(NC(=O)C(C)C)cc1C1CCN(CCCNC(=O)[C@H](C)c2ccc(F)cc2)CC1 | 65 | 28 | –
Cc1ccc(NC(=O)C(C)C)cc1C1CCN(CCCNC(=O)C2(c3ccc(F)cc3)CCCCC2)CC1 | 190 | 1.9 | –
Cc1ccc(NC(=O)C(C)C)cc1C1CCN(CCCNC(=O)C(C)c2ccccc2)CC1 (single isomer, unassigned; form 1) | 68 | 34 | –
CC(C)C(=O)Nc1cccc(C2CCN(CCNC(=O)C(c3ccccc3)c3ccccc3)CC2)c1 | 57 | 1.9 | –
CC(C)C(=O)Nc1cc(C2CCN(CCCNC(=O)C(c3ccc(F)cc3)c3ccc(F)cc3)CC2)c(F)cc1F | 34 | 1.8 | clearance [4]: 40 mL/min/kg; Time [3]: 69.3 s; Cmax [5]: 80 ng/mL; Vd [6]: 3.6 L/kg; clearance [7]: 60 mL/min/kg; bioavailability [8]: 48%; Activity [9]: 69.3 s; minimal effective dose ([9]; Rattus norvegicus, read-out: MED): 0.3 mg/kg; Tmax [10]: 0.6 h; half-life [11]: 2.1 h
Cc1ccc(NC(=O)C(C)C)cc1C1CCN(CCCNC(=O)C(c2ccc(F)cc2)c2ccc(F)cc2)CC1 | 27 | 0.62 | –
CCC(C(=O)NCCCN1CCC(c2cccc(NC(=O)C(C)C)c2)CC1)(c1ccccc1)c1ccccc1 | 190 | – | –
CC(C)C(=O)Nc1cccc(C2CCN(CCCNC(=O)C(C)(c3ccccc3)c3ccccc3)CC2)c1 | 140 | 7.5 | –
CCCCCC(C(=O)NCCCN1CCC(c2cccc(NC(=O)C(C)C)c2)CC1)(c1ccccc1)c1ccccc1 | – | 8.5 | –
COCC1=C(C(=O)OC)[C@H](c2ccc(F)c(F)c2)N(C(=O)NCCCN2CCC(c3cccc(NC(C)=O)c3)CC2)C(=O)N1 [SNAP-7941] | – | 0.25 | clearance [12]: 153 mL/min/kg; Cmax [13]: 2.02 ng/mL; half-life [14]: 1.7 h; Tmax [15]: 4 h; Vd [16]: 24 L/kg; bioavailability [17]: 6%
Cc1ccc(NC(=O)C(C)C)cc1C1CCN(CCCNC(=O)C(O)(c2ccccc2)c2ccccc2)CC1 | 27 | 0.6 | –
CC(C)C(=O)Nc1cccc(C2CCN(CCCCNC(=O)C(c3ccccc3)c3ccccc3)CC2)c1 | 620 | 50 | –
Cc1ccc(NC(=O)C(C)C)cc1C1CCN(CCCNC(=O)C(C)c2ccccc2)CC1 (single isomer, unassigned; form 2) | 130 | 37 | –
CC(C)C(=O)Nc1c(F)cc(F)c(C2CCN(CCCNC(=O)C(c3ccc(F)cc3)c3ccc(F)cc3)CC2)c1F | – | 2.9 | –
Cc1ccc(NC(=O)C(C)C)cc1C1CCN(CCCNC(=O)[C@@H](C)c2ccc(F)cc2)CC1 | 26 | 10 | clearance [4]: 25 mL/min/kg; Cmax [5]: 305 ng/mL; Vd [6]: 3.4 L/kg; clearance [7]: 55 mL/min/kg; bioavailability [8]: 81%; Tmax [10]: 2.2 h; half-life [11]: 4.2 h
CC(C)C(=O)Nc1cccc(C2CCN(CCCCCCNC(=O)C(c3ccccc3)c3ccccc3)CC2)c1 | 600 | 29 | –
Cc1ccc(NC(=O)C(C)C)cc1C1CCN(CCCNC(=O)C(c2ccccc2)c2ccccc2)CC1 | 27 | 3 | concentration at 4 h [18]: 75 ng/mL; concentration at 2 h [19]: 59 ng/mL; concentration at 4 h [20]: 13 ng/g; concentration at 1 h [21]: 69 ng/mL
CC(C)C(=O)Nc1cccc(C2CCN(CCCNC(=O)C(c3ccccc3)c3ccccc3)CC2)c1 | 25 | 1.9 | concentration at 4 h [18]: 15 ng/mL; concentration at 2 h [19]: 12 ng/mL; concentration at 1 h [21]: 15 ng/mL
Cc1ccc(C2CCN(CCCNC(=O)C(c3ccccc3)c3ccccc3)CC2)cc1NC(=O)C(C)C | > 1000 | 500 | –
CC(C)C(=O)Nc1cccc(C2CCN(CCCCCNC(=O)C(c3ccccc3)c3ccccc3)CC2)c1 | – | 47 | –

From ChEMBL document CHEMBL1148740, “Synthesis and SAR investigations for novel melanin-concentrating hormone 1 receptor (MCH1) antagonists Part 1. The discovery of arylacetamides as viable replacements for the dihydropyrimidinone moiety of an HTS hit” (J Med Chem, 2007)
